Where two headings read alike, the source gives them in different places. Where a SMILES comes first, the peptide text is derived from it. [ ]: non-standard residue; d: D form. The star is where a group is joined. Cbz = O=C(OCc1ccccc1)* Some results are limits rather than exact numbers.

Test [1] relates to Ub^G76V-GFP. The following applies: read-out: Apparent IC50 Ub^G76V-GFP; adapted from reference; cited from earlier work.
In a further test the target is C522A-p97 (Homo sapiens, UniProt P55072, C522A). As to conditions: cited from earlier work.
C522A-p97, sequence (P55072 whole entry C522A): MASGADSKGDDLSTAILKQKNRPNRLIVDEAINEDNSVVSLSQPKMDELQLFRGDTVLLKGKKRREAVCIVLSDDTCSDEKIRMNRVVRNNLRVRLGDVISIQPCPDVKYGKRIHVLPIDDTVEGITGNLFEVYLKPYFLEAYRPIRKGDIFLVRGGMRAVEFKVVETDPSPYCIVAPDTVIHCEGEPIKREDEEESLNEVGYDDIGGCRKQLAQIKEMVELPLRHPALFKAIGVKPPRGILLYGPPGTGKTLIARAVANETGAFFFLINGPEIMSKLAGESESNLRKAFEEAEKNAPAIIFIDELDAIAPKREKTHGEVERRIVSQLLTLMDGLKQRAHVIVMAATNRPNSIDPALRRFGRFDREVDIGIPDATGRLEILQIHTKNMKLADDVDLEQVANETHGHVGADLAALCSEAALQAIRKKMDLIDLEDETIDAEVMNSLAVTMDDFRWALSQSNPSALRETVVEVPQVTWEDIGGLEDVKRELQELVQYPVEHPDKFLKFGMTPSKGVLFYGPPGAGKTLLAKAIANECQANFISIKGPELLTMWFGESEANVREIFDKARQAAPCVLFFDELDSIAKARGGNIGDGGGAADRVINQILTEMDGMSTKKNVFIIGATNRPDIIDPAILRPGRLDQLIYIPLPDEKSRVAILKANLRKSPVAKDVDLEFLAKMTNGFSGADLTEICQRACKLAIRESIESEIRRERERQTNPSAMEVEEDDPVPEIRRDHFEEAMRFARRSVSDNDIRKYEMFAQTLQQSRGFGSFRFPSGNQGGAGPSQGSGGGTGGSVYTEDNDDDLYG
For test [2], the target named is T1, p97 (Homo sapiens, UniProt P55072). The following applies: read-out: Apparent IC50 p97; ATPase activity; adapted from reference; cited from earlier work.
T1 sequence (P55072 whole entry): as the sequence (P55072 whole entry C522A) above, with A522C counted along it
Another test has as its system Syk. As to conditions: cited from earlier work.
For the next test, the system named is ODD-Luc. The following applies: read-out: Apparent IC50 ODD-Luc; adapted from reference; cited from earlier work.
The test system of test [3] is p97. As to conditions: cited from earlier work.
In test [4] the target is T1, p97. Nature of the test: p97 ATPase activity assay. It counts as biochemical.
The target of a further test is T532C-yeast Cdc48 (Saccharomyces cerevisiae, UniProt P25694, T532C). Nature of the test: ATPase activity assay, T532C-yeast Cdc48. It counts as biochemical.
T532C-yeast Cdc48, sequence (P25694 whole entry T532C): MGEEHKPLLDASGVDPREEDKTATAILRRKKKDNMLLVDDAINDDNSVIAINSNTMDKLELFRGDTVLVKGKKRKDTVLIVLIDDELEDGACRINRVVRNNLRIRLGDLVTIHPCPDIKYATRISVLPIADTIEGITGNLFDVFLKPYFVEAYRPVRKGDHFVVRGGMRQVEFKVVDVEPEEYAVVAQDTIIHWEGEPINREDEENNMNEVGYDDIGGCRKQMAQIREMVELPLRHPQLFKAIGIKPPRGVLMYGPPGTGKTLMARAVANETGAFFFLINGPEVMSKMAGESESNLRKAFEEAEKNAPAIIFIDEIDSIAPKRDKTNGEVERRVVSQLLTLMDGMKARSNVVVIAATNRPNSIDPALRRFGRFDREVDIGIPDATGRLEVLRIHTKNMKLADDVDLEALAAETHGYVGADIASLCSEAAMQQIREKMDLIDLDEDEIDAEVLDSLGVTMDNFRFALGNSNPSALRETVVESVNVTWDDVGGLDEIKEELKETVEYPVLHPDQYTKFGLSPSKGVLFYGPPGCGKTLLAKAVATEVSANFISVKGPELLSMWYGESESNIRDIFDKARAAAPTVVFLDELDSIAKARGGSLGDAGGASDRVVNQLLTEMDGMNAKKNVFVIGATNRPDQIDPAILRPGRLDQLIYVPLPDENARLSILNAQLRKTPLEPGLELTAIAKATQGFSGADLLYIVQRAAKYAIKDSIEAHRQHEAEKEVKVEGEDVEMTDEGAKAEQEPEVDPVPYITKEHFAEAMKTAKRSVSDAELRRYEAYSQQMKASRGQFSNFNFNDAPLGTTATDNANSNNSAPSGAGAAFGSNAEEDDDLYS
Test [5] deals with Ub^G76V-GFP. The test is described as follows: Washout. It counts as cell-based, human. As to conditions: cycloheximide, additional 17 h.
For a further test, the target named is Human 26S proteasome (Homo sapiens, UniProt P28074). Nature of the test: Human 26S proteasome activity assay. It counts as biochemical. As to conditions: 5, 25, or 50 μM; affinity-purified 26S proteasome from Hek293 cells; listed as PPA. The gist of the method:
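26S proteasome was affinity-purified from HEK293 cells stably expressing tagged Rpn11. Suc-LLVY-AMC (60 μM) then started the reaction. Fluorescence was read every 3 min for 30 min, in sextuplicate.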

A further test relates to TCRα-GFP. Nature of the test: TCRα-GFP. The following applies: 10 μM, 60 min or 120 min, cycloheximide, HEK293 cells. It counts as cell-based, human. The gist of the method: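 HEK293 cells stably expressing TCRα-GFP were pretreated 1 h with 4 μM MG132, then washed. They were then incubated with 50 μM cycloheximide plus 10 μM test compound, or MG132 as control, for 60 or 120 min before harvest. Lysates were immunoblotted with anti-GFP, with anti-p97 as loading control, and detected by ECL.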

The test system of test [6] is CB-5083 resistant HCT116 cell line harboring D649A, T688A p97 mutant (CB-R). The test is described as follows: Anti-proliferative assay, CB-5083 resistant HCT116. It counts as cell-based, human. The following applies: compared with parental HCT116; listed as PPA.
Test [7] relates to NMS-873 resistant HCT116 cell line harboring A530T p97 mutant (NMS-R). The test is described as follows: Anti-proliferative assay, NMS-873 resistant HCT116. It counts as cell-based, human. As to conditions: compared with parental HCT116; listed as PPA. In a few lines:
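Cells were grown in RPMI1640 or DMEM with 5% FBS and 1% penicillin-streptomycin. Seeding was 750 or 3000 cells/well, set from each line's luminescence–cell-number standard curve. After 24 h, cells got test compound (eight three-fold dilutions) for 48 h at 37 °C, 5% CO2. Viability was read by CellTiter-Glo luminescence. IC50 came from % growth versus DMSO control. Data are mean ± SEM of four replicate experiments.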

For another test, the target named is Yeast Cdc48 (Saccharomyces cerevisiae, UniProt P25694). The test is described as follows: ATPase activity assay, yeast Cdc48. It counts as biochemical.
Yeast Cdc48, sequence (P25694 whole entry): as the sequence (P25694 whole entry T532C) above, with C532T counted along it
In the next test the target is Hamster NSF (Cricetulus griseus, UniProt P18708). The test is described as follows: ATPase activity assay, NSF. It counts as biochemical.
Hamster NSF, sequence (P18708 whole entry): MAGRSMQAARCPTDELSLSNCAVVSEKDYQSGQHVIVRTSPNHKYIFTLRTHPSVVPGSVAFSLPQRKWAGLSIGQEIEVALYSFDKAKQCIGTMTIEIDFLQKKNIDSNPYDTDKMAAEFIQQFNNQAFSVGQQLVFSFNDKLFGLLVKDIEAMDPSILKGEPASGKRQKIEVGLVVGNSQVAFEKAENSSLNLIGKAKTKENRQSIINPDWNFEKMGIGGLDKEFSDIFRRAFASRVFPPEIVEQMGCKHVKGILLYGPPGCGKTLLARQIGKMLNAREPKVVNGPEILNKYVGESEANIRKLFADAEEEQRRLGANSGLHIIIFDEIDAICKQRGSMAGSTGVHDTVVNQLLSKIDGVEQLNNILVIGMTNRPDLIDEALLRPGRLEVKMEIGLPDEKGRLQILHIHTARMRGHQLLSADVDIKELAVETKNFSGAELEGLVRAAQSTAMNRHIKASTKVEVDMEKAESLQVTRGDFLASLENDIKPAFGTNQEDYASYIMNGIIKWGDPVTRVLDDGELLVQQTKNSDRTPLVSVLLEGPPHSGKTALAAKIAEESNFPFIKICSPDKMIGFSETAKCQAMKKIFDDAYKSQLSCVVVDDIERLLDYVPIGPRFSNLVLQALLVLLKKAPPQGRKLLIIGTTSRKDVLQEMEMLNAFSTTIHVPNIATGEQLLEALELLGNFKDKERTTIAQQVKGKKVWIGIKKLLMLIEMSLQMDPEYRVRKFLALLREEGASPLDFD
A further test concerns C522A mutant. The following applies: cited from earlier work.
The test system of a further test is cancer cell lines. As to conditions: cited from earlier work.

On to “3,4-methylenedioxy-β-nitrostyrene [Compound 2]”, for which the results for the concentration for half-maximal inhibition (IC50) in the test with Ub^G76V-GFP [1], on p97 [2] and in the test on ODD-Luc were 1.6 ± 0.4 µM, 1.7 ± 0.5 µM and 3.9 ± 1 µM, respectively. Besides, the “Activity towards the C522A mutant (in words)” value on C522A-p97 is recorded as “poor activity”. Moreover, the “IC50 Syk (in words)” value in the test with Syk is reported as “submicromolar”.

Turning to `O=C(/C=C1\Nc2ccccc2C(=O)N2CCC[C@@H]12)/C=C/c1c[nH]c2ccc(I)cc12` [5’-I-Fuligocandin B], the IC50 in the test with p97 [3] is 7 µM.

Regarding `Cc1ccc(-c2c(C(=O)CF)n(CCCO)c3ncnc(N)c23)cc1` [Compound 5], at p97 [4] (in vitro and cell-based p97 assays, summary of Table 1), the “Less active than compound 4” value is 10 fold.

As for `O=C(O)/C=C/c1ccc2c(c1)OCO2` [Compound 7], on p97 [4] (summary of Tables 2 and 3), the “Activity in ATPase and Ub^G76V-GFP turnover assays (in words)” value is given as “complete loss of activity”.

At T532C-yeast Cdc48, `CC(C)(C)n1nc(-c2ccccc2)c2c(N)ncnc21` [Compound 17, 4-amino-1-tert-butyl-3-phenyl pyrazolo[3,4-d]pyrimidine] had a half-inhibitory concentration (IC50) greater than 100 µM.

As to `C=CC(=O)Nc1ncnc2c1c(-c1ccccc1)nn2C(C)(C)C` [Compound 18, N-(1-(tert-butyl)-3-phenyl-1H-pyrazolo[3,4-d]pyrimidin-4-yl)acrylamide], the “Reversibility: Ub^G76V-GFP degradation after washout (in words)” value in the test on Ub^G76V-GFP [5] is listed as “irreversibly block degradation”. Also, the “Inhibition of hydrolysis of LLVY-AMC by 26S proteasome (in words)” value on Human 26S proteasome is reported as “did not inhibit”. Moreover, the “Degradation of ERAD substrate TCRα-GFP (in words)” value in the test with TCRα-GFP is listed as “block degradation”. The “Anti-proliferative activity in CB-R HCT116 (in words)” value in test [6] is given as “can inhibit growth”. The “Anti-proliferative activity in NMS-R HCT116 (in words)” value in test [7] is “can inhibit growth”. The “Selectivity on wild-type vs. Cys522-mutated p97” value at p97 [4] is recorded as “up to 100 fold”. In addition, on Yeast Cdc48, the concentration for half-maximal inhibition (IC50) was 300 µM. Also, at Hamster NSF, the half-inhibitory concentration (IC50) stood at 100 µM and the “NSF less sensitive than p97” value is reported as “more than 100 fold”.

With `CC(C)(C)n1nc(-c2ccc3ccccc3c2)c2c(N)ncnc21` [Compound 21, 2-Naphthyl pyrazolopyrimidine], the IC50 against T532C-yeast Cdc48 was greater than 100 µM.

For `CC(C)C[C@@H](C=O)NC(=O)[C@@H](CC(C)C)NC(=O)[C@H](CC(C)C)NC(=O)OCc1ccccc1` [MG132] (Cbz-Leu-[dL]-Leu-aldehyde), the “Reversibility: Ub^G76V-GFP degradation after washout (in words)” value with Ub^G76V-GFP [5] is on record as “degraded after washing out”.

With `COc1cccc2c(NCc3ccccc3)nc(-n3c(N)nc4ccccc43)nc12` [ML240], the half-inhibitory concentration (IC50) in the test on p97 [3] was roughly 0.1 µM.

Turning to `c1ccc(CNc2nc(N3CCOc4ccccc43)nc3c2CCCC3)cc1` [ML241], the concentration for half-maximal inhibition (IC50) in the test with p97 [3] is roughly 0.1 µM.

In the case of `CC(C)N1CCN(CCNC2CCN(c3cccc(-c4cc5cc(F)ccc5[nH]4)c3)CC2)CC1` [UPCDC30245], the IC50 in the test on p97 [3] (allosteric p97 inhibitor) was 0.027 µM.

For the compound `CC(=O)OCC1=C(C)C[C@H]([C@@H](C)[C@H]2CC[C@H]3[C@@H]4C[C@H]5O[C@]56[C@@H](O)C=CC(=O)[C@]6(C)[C@H]4CC[C@]23C)OC1=O` [Withaferin A 27-Acetate], the “Inhibition against the C522A mutant (in words)” value in the test on C522A mutant is “didn’t show inhibition”. In addition, the “Anti-proliferative effects at lower concentration than p97 IC50” value in the test with cancer cell lines is given as 10 fold. Also, the IC50 with p97 [3] (wild-type p97) is 21 µM.

Take `CC1CCCC=CC(=O)c2c(O)cc(O)cc2CC(=O)O1` (stereo not shown) [Δ(10,11)-Dehydrocurvularin]: the IC50 in the test on p97 [3] (covalent bond with Cys522) is 15.3 ± 9.9 µM.

For the compound Oxaspirol B, in the test on p97 [3], the IC50 was 31.2 ± 3 µM.

Usually IC50 stands for the concentration that inhibits the measured activity by half.

Source of the values: PMC7954469 (European journal of medicinal chemistry, 2021).
